In ChEMBL document CHEMBL3046693, “Discovery and characterization of sulfoxaflor, a novel insecticide targeting sap-feeding pests” (J Agric Food Chem, 2011):
≈ marks a conversion by molar mass, not a printed value. Calls of active or inactive are those of the source. No cut-off for these calls is given here.

How the values were obtained:
Myzus persicae [1] = test: Insecticidal activity against Myzus persicae (green peach aphid) DAS lab strain by leaf disk bioassay; assay type: functional; conditions: foliar
Bemisia tabaci [2] = test: Insecticidal activity against Bemisia tabaci DAS (sweet potato whitefly) lab strain by leaf disk bioassay; assay type: functional; conditions: foliar
Bemisia tabaci [3] = test: Insecticidal activity against rothamsted-resistant Bemisia tabaci Q-biotype R-CHLORAKA (sweet potato whitefly) by leaf disk bioassay; assay type: functional; conditions: foliar
Bemisia tabaci [4] = test: Resistance index, ratio of LC50 for rothamsted-resistant Bemisia tabaci Q-biotype R-CHLORAKA (sweet potato whitefly) to LC50 for Bemisia tabaci SUD-S; assay type: functional
Bemisia tabaci [5] = test: Insecticidal activity against Bemisia tabaci SUD-S (sweet potato whitefly) by leaf disk bioassay; assay type: functional; conditions: foliar
Myzus persicae [6] = test: Insecticidal activity against drug resistant Myzus persicae R-4013A (green peach aphid) by leaf disk bioassay; assay type: functional; conditions: foliar
Myzus persicae [7] = test: Insecticidal activity against Myzus persicae S-USIL (green peach aphid) by leaf disk bioassay; assay type: functional; conditions: foliar
Aphis gossypii = test: Insecticidal activity against Aphis gossypii (cotton aphid) DAS lab strain by leaf disk bioassay; assay type: functional; conditions: foliar
Myzus persicae [8] = test: Resistance index, ratio of LC50 for drug resistant Myzus persicae R-4013A (green peach aphid) to LC50 for Myzus persicae S-USIL; assay type: functional
CYP6G1 [9] = test: Drug metabolism in Drosophila melanogaster D.mel-2 cells over-expressing in CYP6G1 assessed as drug recovery measured 24 hr post dose by HPLC method; assay type: ADME; conditions: D.mel-2 cells over-expressing CYP6G1, read-out: Drug recovery
[10] = (§1) Drug metabolism in Drosophila melanogaster D.mel-2 cells deficient in CYP6G1 assessed as drug recovery measured 24 hr post dose by HPLC method; assay type: ADME; conditions: 24 h
Bemisia tabaci [11] = test: Insecticidal activity against DAS insecticide-resistant Bemisia tabaci B-biotype R-PBI (sweet potato whitefly) by leaf disk bioassay; assay type: functional; conditions: foliar
Bemisia tabaci [12] = test: Insecticidal activity against rothamsted-resistant Bemisia tabaci Q-biotype R-4971BT9 (sweet potato whitefly) by leaf disk bioassay; assay type: functional; conditions: Q-biotype R-4971BT9, foliar
Bemisia tabaci [13] = test: Insecticidal activity against rothamsted-resistant Bemisia tabaci R-4991BT1 (sweet potato whitefly) by leaf disk bioassay; assay type: functional; conditions: R-4991BT1, foliar
Myzus persicae [14] = test: Insecticidal activity against Myzus persicae (green peach aphid) infested UV irradiated leaves of pepper plant exposed to compound at 124 ppm assessed as insect control efficacy post 0 day UV exposure relative to untreated control; assay type: functional
Procedure, shortened: (§2)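 Aphid control on treated UV-exposed pepper leaves scored 3 days after infestation; four replicates per treatment and time point.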

Bemisia tabaci [15] = test: Insecticidal activity against Bemisia tabaci S-4971BT1 (sweet potato whitefly) by leaf disk bioassay; assay type: functional; conditions: S-4971BT1, foliar
Bemisia tabaci [16] = test: Insecticidal activity against DAS-susceptible Bemisia tabaci S-4971BT1 (sweet potato whitefly) by leaf disk bioassay; assay type: functional; conditions: S-4971BT1, foliar
Drosophila melanogaster = test: Activation of Drosophila melanogaster nicotinic acetylcholine receptor alpha2 expressed in Xenopus laevis co-expressing chicken nicotinic acetylcholine receptor beta2 subunit by electrophysiology method
Procedure, shortened: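 Drosophila α2 cRNA co-injected with chicken β2 and C. elegans ric-3 chaperone into defolliculated X. laevis oocytes (≤50 nL at 1 ng/nL). Oocytes held singly in ND-96 (pH 7.6) at 18 °C and recorded 1-4 days after injection on an automated oocyte recording system.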

Bemisia tabaci [17] = test: Resistance index, ratio of LC50 for drug resistant rothamsted-resistant Bemisia tabaci R-4991BT1 (sweet potato whitefly) to LC50 for DAS-susceptible Bemisia tabaci S-4971BT1; assay type: functional
Bemisia tabaci [18] = test: Resistance index, ratio of LC50 for rothamsted-resistant Bemisia tabaci Q-biotype R-4971BT9 (sweet potato whitefly) to LC50 for Bemisia tabaci S-4971BT1; assay type: functional
Bemisia tabaci [19] = test: Resistance index, ratio of LC50 for DAS insecticide-resistant Bemisia tabaci B-biotype R-PB (sweet potato whitefly) to LC50 for drug sensitive Bemisia tabaci DAS lab strain; assay type: functional
Bemisia tabaci [20] = test: Insecticidal activity against drug sensitive Bemisia tabaci DAS (sweet potato whitefly) lab strain by leaf disk bioassay; assay type: functional; conditions: foliar
Myzus persicae [21] = test: Insecticidal activity against Myzus persicae (green peach aphid) infested UV irradiated leaves of pepper plant exposed to compound at 124 ppm assessed as insect control efficacy post 3 days UV exposure relative to untreated control; assay type: functional; procedure, shortened: as §2
Myzus persicae [22] = test: Insecticidal activity against Myzus persicae (green peach aphid) infested UV irradiated leaves of pepper plant exposed to compound at 124 ppm assessed as insect control efficacy post 7 days UV exposure relative to untreated control; assay type: functional; procedure, shortened: as §2
CYP6G1 [23] = test: as §1; assay type: ADME; conditions: D.mel-2 cells deficient in CYP6G1, read-out: Drug recovery
[24] = Stability assessed as half life for photolysis in UV chamber at 1000 ppm by HPLC method; assay type: physicochemical
Myzus persicae [25] = test: Displacement of [3H]imidacloprid from nicotinic acetylcholine receptor in Myzus persicae (green peach aphid) homogenates by scintillation counting
Procedure, shortened: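 Frozen (-80 °C) aphids homogenized at 4 °C in sucrose/Tris/EDTA/PMSF buffer (pH 7.2), filtered, spun 3500 rpm 15 min then 17500 rpm 20 min (4 °C). Pellet resuspended in 120 mM NaCl, 50 mM Tris (pH 7.4). ~2 nM [3H]IMI, 70 μg protein/well and competitor for 60 min at ~22 °C. Protein-started, filtration-stopped, scintillation-counted; total and filter binding measured.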

Compound	LC50 (Myzus persicae [1]) [µg/mL]	LC50 (Bemisia tabaci [2]) [µg/mL]	LC50 (Bemisia tabaci [3]) [µg/mL]	RatioLC50 (Bemisia tabaci [4])	LC50 (Bemisia tabaci [5]) [µg/mL]	LC50 (Myzus persicae [6]) [µg/mL]	LC50 (Myzus persicae [7]) [µg/mL]	LC50 (Aphis gossypii) [µg/mL]	RatioLC50 (Myzus persicae [8])	remaining at 24 h (CYP6G1 [9]) [%]	LC50 (Bemisia tabaci [11]) [µg/mL]	LC50 (Bemisia tabaci [12]) [µg/mL]	LC50 (Bemisia tabaci [13]) [µg/mL]	Efficacy (Myzus persicae [14]) [%]	LC50 (Bemisia tabaci [15]) [µg/mL]	LC50 (Bemisia tabaci [16]) [µg/mL]	Activity (Drosophila melanogaster)	RatioLC50 (Bemisia tabaci [17])	RatioLC50 (Bemisia tabaci [18])	RatioLC50 (Bemisia tabaci [19])	further results
CC(c1ccc(Cl)nc1)S(C)(=O)=NC#N (configuration not stated)	0.374 (≈ 1.53 µM)	0.29 (≈ 1.19 µM)	13.2 (≈ 54.2 µM)	2.9	4.48 (≈ 18.4 µM)	12.5 (≈ 51.3 µM)	62.3 (≈ 256 µM)	3 (≈ 12.3 µM)	0.2	–	–	–	–	–	–	–	–	–	–	–	–
C/C(=N\C#N)N(C)Cc1ccc(Cl)nc1 [ACETAMIPRID]	–	–	–	–	–	–	–	–	–	0	–	–	–	–	–	–	–	–	–	–	Drug recovery [10]: 122.7%
O=[N+]([O-])/N=C1\NCCN1Cc1ccc(Cl)nc1 [IMIDACLOPRID]	0.09 (≈ 0.352 µM)	0.37 (≈ 1.45 µM)	> 1000	>833	1.23 (≈ 4.81 µM)	15.3 (≈ 59.8 µM)	0.896 (≈ 3.5 µM)	7.8 (≈ 30.5 µM)	17.1	–	174 (≈ 681 µM)	4500 (≈ 17600 µM)	> 1000	100	4.4 (≈ 17.2 µM)	4.4 (≈ 17.2 µM)	Active	>230	1022	870	LC50 (Bemisia tabaci [20]): 0.2 µg/mL (≈ 0.782 µM); Efficacy (Myzus persicae [21]): 42%; Efficacy (Myzus persicae [22]): 21%
O=[N+]([O-])NC1=NCCN1Cc1ccc(Cl)nc1 [IMIDACLOPRID]	–	–	–	–	–	–	–	–	–	4.5	–	–	–	–	–	–	–	–	–	–	remaining at 24 h (CYP6G1 [23]): 115%; half-life at 1000 ppm [24]: 420 min
CC(c1ccc(C(F)(F)F)nc1)S(C)(=O)=NC#N (configuration not stated) [SULFOXAFLOR]	0.074 (≈ 0.267 µM)	0.85 (≈ 3.07 µM)	5 (≈ 18 µM)	2.8	1.8 (≈ 6.49 µM)	1.52 (≈ 5.48 µM)	4.13 (≈ 14.9 µM)	0.2 (≈ 0.721 µM)	0.37	108	6.4 (≈ 23.1 µM)	39 (≈ 141 µM)	28 (≈ 101 µM)	100	18 (≈ 64.9 µM)	18 (≈ 64.9 µM)	Active	1.6	2.2	2.3	remaining at 24 h (CYP6G1 [23]): 105%; LC50 (Bemisia tabaci [20]): 2.8 µg/mL (≈ 10.1 µM); half-life at 1000 ppm [24]: 5280 min; Activity (Myzus persicae [25]): Active; Efficacy (Myzus persicae [21]): 100%; Efficacy (Myzus persicae [22]): 90%
